Rows were chosen to be rich in hits. Some 4.6% of all compounds tested hit in one or more screens of this group.
ALR inh: inhibitors of human ALR sulfhydryl oxidase, primary screen, biochemical, H2O2 detection, HRP-luminol luminescence, single point; inhibition, % (concentration not given with the values); 3.8% of 290,000 active; AID 485317, 2010; purified ALR, DTT oxidation; FAD-linked sulfhydryl oxidase ALR (Homo sapiens), P55789;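 active means mean replicate inhibition above about 79%, with every replicate also reaching it, limit read from the data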
NLRP3 yeast inh: NALP3 inflammasome inhibitors in reconstituted yeast, primary screen, luminescence, uHTS; Yeast reconstituted NLRP3/ASC/caspase-1, beta-gal luminescence, 24 h; inhibition, % at 10 µM; 0.39% of 330,000 active;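 active means inhibition of 50% or more; inactive means inhibition below 50%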
NALP1 inh: NALP1 inflammasome inhibitors in reconstituted yeast, colorimetric, S. cerevisiae, triplicate retest. S. cerevisiae NALP1/ASC/caspase-1 growth, X-gal OD620, 72 h. inhibition, % at 10 µM. 0.61% of 280,000 active; in the data active means inhibition mostly above about 24%, no sharp cut-off; inactive means mostly below about 32%
Arrestin-AP2 inh: inhibitors of beta-arrestin/AP2 binding, primary screen, biochemical, GPCR trafficking, flow cytometry. beta-arrestin 1 C-terminal peptide binding to AP2 beta2-adaptin appendage (human). FITC-arrestin peptide / GST-AP2 beads; AP2 beta2 appendage carries R879A mutation. inhibition, % at 10 µM. 0.31% of 340,000 active;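 active means inhibition above a set limit, near 3 SD of compounds lacking own fluorescence, cut at about 54% in these data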
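System: GST-AP2 R879A glutathione beads. Medium: PBS with 0.05% Tween 20 and 0.1% BSA. Also added: FITC-arrestin peptide, 50 nM. Incubation: 12 min plus 1 h, RT. Measured by: high-throughput flow cytometry of beads, ex 488, em 535 nm. Evaluation: percent drop in bead-associated FITC signal.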
Pemphigus Ab inh: inhibitors of pemphigus antibody binding to DSG3, primary screen, biochemical, bead-based, flow cytometry, scFv-GFP; AID 588358, 2011; 0.48% of 310,000 active; DSG3-coupled beads, scFv-anti-DSG3-GFP binding; active compounds read low; binding (percent of control), % at 10 µM;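 active means binding more than 3 SD below its plate's average and above zero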;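 further: hits lower antibody fragment binding to DSG3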
Target sequence (P32926 whole entry, looked up, the tested form may be a part): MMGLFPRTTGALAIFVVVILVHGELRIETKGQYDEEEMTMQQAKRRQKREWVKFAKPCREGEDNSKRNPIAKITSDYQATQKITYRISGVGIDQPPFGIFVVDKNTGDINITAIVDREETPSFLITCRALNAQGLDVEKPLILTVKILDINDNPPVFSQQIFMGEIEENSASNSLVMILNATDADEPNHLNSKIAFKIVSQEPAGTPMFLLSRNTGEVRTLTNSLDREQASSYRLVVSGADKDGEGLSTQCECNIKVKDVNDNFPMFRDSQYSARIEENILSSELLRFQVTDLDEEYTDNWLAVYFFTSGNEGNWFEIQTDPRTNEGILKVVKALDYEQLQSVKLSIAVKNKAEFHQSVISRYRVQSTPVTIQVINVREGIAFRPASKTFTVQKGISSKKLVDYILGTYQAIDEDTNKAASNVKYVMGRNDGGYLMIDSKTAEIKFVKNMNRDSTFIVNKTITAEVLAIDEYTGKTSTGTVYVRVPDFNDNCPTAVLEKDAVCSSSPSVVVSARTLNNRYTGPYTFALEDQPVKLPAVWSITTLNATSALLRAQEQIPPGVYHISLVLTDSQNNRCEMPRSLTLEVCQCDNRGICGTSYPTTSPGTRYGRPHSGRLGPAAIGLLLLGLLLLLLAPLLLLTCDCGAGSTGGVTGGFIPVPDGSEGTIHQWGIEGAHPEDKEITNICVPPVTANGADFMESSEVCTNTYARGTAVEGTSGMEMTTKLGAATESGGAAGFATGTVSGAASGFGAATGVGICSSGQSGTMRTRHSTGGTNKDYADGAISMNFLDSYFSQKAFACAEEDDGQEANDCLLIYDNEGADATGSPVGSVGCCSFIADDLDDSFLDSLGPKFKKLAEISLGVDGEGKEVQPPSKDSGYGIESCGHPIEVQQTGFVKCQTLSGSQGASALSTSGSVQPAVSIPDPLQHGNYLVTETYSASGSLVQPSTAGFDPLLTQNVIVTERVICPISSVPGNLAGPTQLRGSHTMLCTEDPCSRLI
PolyA inh: polyadenylation inhibitors in yeast reporter cells, primary screen, luminescence, S. cerevisiae; S. cerevisiae SKY197-pL101 polyadenylation reporter, beta-gal luminescence; efflux-impaired pdr1/pdr3 knockout yeast; score 100 = 6 SD above DMSO; activity score, % at 12 µM; 0.02% of 300,000 active;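 active means lowest replicate activity score at least 50, where 100 means six control SD above control mean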;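 further: yeast exposed to compound for 9 h at 30 °C; higher score means more reporter readthrough which indicates perturbed polyadenylation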
Hits are given with their value.

How did Cc1ccc(CN2CCN(C(=O)C3CCCO3)CC2)cc1 (configuration not stated) do in these assays?
ALR inh: 99; NLRP3 yeast inh: inactive; NALP1 inh: inactive; Arrestin-AP2 inh: inactive; Pemphigus Ab inh: inactive; PolyA inh: inactive

How did COc1ccc2cc(CN(Cc3ccco3)C(=S)NCC3CCCO3)c(=O)[nH]c2c1 (configuration not stated) do in these assays?
ALR inh: inactive; NLRP3 yeast inh: inactive; NALP1 inh: inactive; Arrestin-AP2 inh: inactive; Pemphigus Ab inh: inactive; PolyA inh: inactive

How did CCCN1CCCc2cc(CN(CCCN3CCOCC3)C(=O)Nc3ccc(OCC)cc3)ccc21 do in these assays?
ALR inh: 99; NLRP3 yeast inh: inactive; NALP1 inh: 45; Arrestin-AP2 inh: inactive; Pemphigus Ab inh: inactive; PolyA inh: inactive

What do the screens show for `OCCNCc1ccc(-c2ccccc2)cc1`?
NLRP3 yeast inh: inactive; NALP1 inh: inactive; Arrestin-AP2 inh: inactive; Pemphigus Ab inh: inactive; PolyA inh: inactive

What do the screens show for `CCOC(=O)c1ccc(NC(=O)C2CCCN(S(=O)(=O)c3cnc[nH]3)C2)cc1` (configuration not stated)?
ALR inh: 95; NLRP3 yeast inh: inactive; NALP1 inh: inactive; Arrestin-AP2 inh: inactive; Pemphigus Ab inh: inactive; PolyA inh: inactive

How did C[C@]12CC[C@@H]3c4ccc(O)cc4CC[C@H]3[C@@H]1CC[C@@H]2O do in these assays?
NLRP3 yeast inh: inactive; NALP1 inh: inactive; Arrestin-AP2 inh: inactive; Pemphigus Ab inh: 53.1; PolyA inh: inactive

What do the screens show for `Cc1cccc(CCNC(=O)C2CCCN(S(=O)(=O)c3cnc[nH]3)C2)c1` (configuration not stated)?
ALR inh: inactive; NLRP3 yeast inh: inactive; NALP1 inh: inactive; Arrestin-AP2 inh: inactive; Pemphigus Ab inh: inactive; PolyA inh: inactive

How did S=c1[nH]nc(-c2cccnc2)n1/N=C/c1cccs1 do in these assays?
ALR inh: 97; NLRP3 yeast inh: inactive; NALP1 inh: inactive; Arrestin-AP2 inh: inactive; Pemphigus Ab inh: inactive; PolyA inh: inactive

What do the screens show for `COc1ccc(OC)c(C2NC(=O)c3sc(=S)n(-c4ccccc4)c3N2)c1` (configuration not stated)?
ALR inh: inactive; NLRP3 yeast inh: inactive; NALP1 inh: inactive; Arrestin-AP2 inh: inactive; Pemphigus Ab inh: inactive; PolyA inh: inactive

How did Cc1cc(Br)ccc1NC(=O)CN(C)C(=O)c1cccc(S(=O)(=O)N2CCN(C)CC2)c1 do in these assays?
Arrestin-AP2 inh: inactive; Pemphigus Ab inh: inactive

Results for CC1SC(=S)N(c2ccc(N(C)C)cc2)C1=O (configuration not stated) ?
ALR inh: 98.7; NLRP3 yeast inh: inactive; NALP1 inh: inactive; Arrestin-AP2 inh: inactive; Pemphigus Ab inh: inactive; PolyA inh: inactive

Results for CCCOc1ccc(/C=N/NC(=O)CSc2ccccn2)cc1OC ?
NLRP3 yeast inh: inactive; NALP1 inh: inactive; Arrestin-AP2 inh: inactive; Pemphigus Ab inh: inactive; PolyA inh: inactive

How did COc1cc(/C=C(\CC(=O)O)c2nc3ccccc3s2)cc(OC)c1O do in these assays?
ALR inh: 100; NLRP3 yeast inh: inactive; NALP1 inh: inactive; Arrestin-AP2 inh: inactive; Pemphigus Ab inh: inactive; PolyA inh: inactive

How did Cc1ccc(NC(=S)NNC(=O)c2cccc([N+](=O)[O-])c2)cc1Cl do in these assays?
ALR inh: 88; NLRP3 yeast inh: inactive; NALP1 inh: inactive; Arrestin-AP2 inh: inactive; Pemphigus Ab inh: inactive; PolyA inh: inactive

What do the screens show for `CCCc1cc(SCC(=O)Nc2c(C)n(C)n(-c3ccccc3)c2=O)n2c(nc3ccccc32)c1C#N`?
ALR inh: 98; NLRP3 yeast inh: inactive; NALP1 inh: inactive; PolyA inh: inactive

How did Cn1ncc2c(Nc3ccc(Br)cc3)nc(Nc3ccc(Br)cc3)nc21 do in these assays?
ALR inh: inactive; NLRP3 yeast inh: inactive; NALP1 inh: inactive; Arrestin-AP2 inh: inactive; Pemphigus Ab inh: inactive; PolyA inh: inactive

How did Cc1ccc(N(CCC#N)C(=O)COC(=O)C2=COCCO2)cc1 do in these assays?
ALR inh: inactive; NLRP3 yeast inh: inactive; Arrestin-AP2 inh: inactive; Pemphigus Ab inh: inactive; PolyA inh: inactive

What do the screens show for `CC(=O)Nc1ccc(-c2cc(-c3ccccc3)nc(-c3ccccc3)n2)cc1`?
ALR inh: inactive; NLRP3 yeast inh: inactive; NALP1 inh: inactive; Arrestin-AP2 inh: inactive; Pemphigus Ab inh: -15; PolyA inh: inactive

What do the screens show for `COc1cc(C=C(c2nc3ccccc3s2)c2nc3ccccc3s2)cc(OC)c1O`?
NLRP3 yeast inh: inactive; Arrestin-AP2 inh: inactive; Pemphigus Ab inh: inactive; PolyA inh: inactive

What do the screens show for `COc1ccc(C2OCC(C)([N+](=O)[O-])CO2)cc1` (configuration not stated)?
Arrestin-AP2 inh: inactive; Pemphigus Ab inh: inactive

Results for COc1ccc([N+](=O)[O-])cc1N(CC(O)CN1CCCCC1)S(=O)(=O)c1ccccc1 (configuration not stated) ?
ALR inh: inactive; NLRP3 yeast inh: inactive; NALP1 inh: 25; Arrestin-AP2 inh: inactive; Pemphigus Ab inh: inactive

What do the screens show for `O=C(Cc1ccc([N+](=O)[O-])cc1)N/N=C/c1ccccc1F`?
ALR inh: inactive; NLRP3 yeast inh: inactive; NALP1 inh: inactive; Arrestin-AP2 inh: inactive; Pemphigus Ab inh: inactive; PolyA inh: inconclusive

How did O=C(C1=C(O)C(=O)N(CCCn2ccnc2)C1c1ccccc1)c1ccco1 (configuration not stated) do in these assays?
ALR inh: inactive; NLRP3 yeast inh: inactive; NALP1 inh: inactive; Arrestin-AP2 inh: inactive; Pemphigus Ab inh: inactive; PolyA inh: inactive

How did Nc1nc(CN2CCN(c3ccccc3)CC2)nc(N2CCCc3ccccc32)n1 do in these assays?
ALR inh: 98; NLRP3 yeast inh: inactive; NALP1 inh: inactive; Arrestin-AP2 inh: inactive; Pemphigus Ab inh: inactive; PolyA inh: inactive

How did S=C(NCc1ccccc1)N1CCN(C(=S)NCc2ccccc2)CC1 do in these assays?
ALR inh: inactive; NLRP3 yeast inh: inactive; Arrestin-AP2 inh: inactive

What do the screens show for `Cc1ccc(NC(=S)Nc2cc(C(=O)O)ccc2N2CC3CC(C2)c2cccc(=O)n2C3)cc1C` (configuration not stated)?
ALR inh: inactive; NLRP3 yeast inh: inactive; NALP1 inh: 36.7; Arrestin-AP2 inh: inactive; Pemphigus Ab inh: inactive; PolyA inh: inactive

What do the screens show for `O=C(Cn1nnc(-c2ccccc2)n1)NCC(=O)Nc1ccc(F)c(F)c1F`?
NLRP3 yeast inh: inactive; Arrestin-AP2 inh: inactive; Pemphigus Ab inh: inactive

What do the screens show for `Cc1cc(=O)n(C(C)Cc2ccccc2)n1C(C)Cc1ccccc1` (configuration not stated)?
Arrestin-AP2 inh: inactive; Pemphigus Ab inh: inactive

Bioassay records: PubChem BioAssay, several laboratories
